Reference: ChEMBL document CHEMBL1255456, “Effect of NlpE overproduction on multidrug resistance in Escherichia coli” (2010)
≈ marks a conversion by molar mass, not a printed value. Calls of active or inactive are those of the source. No cut-off for these calls is given here.

Columns and labels:
Escherichia coli [1] = assay: Antibacterial activity against Escherichia coli NKE160 harboring deletion mutation in acrB protein and vector expressing tolC gene; type: functional
Escherichia coli [2] = assay: Antibacterial activity against Escherichia coli NKE158 harboring deletion mutation in acrB protein and vector expressing cpxAR gene; type: functional
Escherichia coli [3] = assay: Antibacterial activity against Escherichia coli NKE157 harboring deletion mutation in acrB, acrD protein and plasmid expressing nlpE gene; type: functional
Escherichia coli [4] = assay: Antibacterial activity against Escherichia coli NKE1365 harboring deletion mutation in acrB and mdtABC protein; type: functional
Escherichia coli [5] = assay: Antibacterial activity against Escherichia coli NKE1316 harboring deletion mutation in acrB, acrD and mdtABC protein; type: functional
Escherichia coli [6] = assay: Antibacterial activity against Escherichia coli NKE154 harboring vector expressing acrB deletion mutant; type: functional
Escherichia coli [7] = assay: Antibacterial activity against Escherichia coli NKE1355 harboring deletion mutation in acrB protein and plasmid expressing BAD gene in presence of increasing concentration of arabinose; type: functional, organism-based
Summary of the method: (§1)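 ΔacrB host carrying empty pBAD33 or pBAD33 with nlpE under the arabinose-inducible PBAD promoter. MICs of oxacillin, cloxacillin, nafcillin, cefamandole, aztreonam, novobiocin, deoxycholate and kanamycin were measured with arabinose at several concentrations from 0 to 10,000 μM. Each MIC determination was repeated at least three times.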

Escherichia coli [8] = assay: Antibacterial activity against Escherichia coli NKE1359 harboring deletion mutation in acrB protein and plasmid expressing BADnlpE gene in presence of increasing concentration of arabinose; type: functional, organism-based; summary of the method: as §1
Escherichia coli [9] = assay: Antibacterial activity against Escherichia coli NKE1368 harboring deletion mutation in acrB, acrD and mdtABC genes and carrying empty pHSG398 vector
Escherichia coli [10] = assay: Antibacterial activity against Escherichia coli NKE128 harboring deletion mutation in acrB and tolC protein; type: functional
Escherichia coli [11] = assay: Antibacterial activity against Escherichia coli NKE127 harboring deletion mutation in acrB and cpxAR protein; type: functional
Escherichia coli [12] = assay: Antibacterial activity against Escherichia coli NKE1369 harboring deletion mutation in acrB, acrD, mdtABC protein and plasmid expressing nlpE gene; type: functional
Escherichia coli [13] = assay: Antibacterial activity against Escherichia coli NKE156 harboring deletion mutation in acrB protein and vector expressing acrD gene; type: functional
Escherichia coli [14] = assay: Antibacterial activity against Escherichia coli NKE1366 harboring deletion mutation in acrB and vector expressing mdtABC gene; type: functional
Escherichia coli [15] = assay: Antibacterial activity against Escherichia coli NKE96 harboring deletion mutation in acrB protein; type: functional
Escherichia coli [16] = assay: Antibacterial activity against Escherichia coli NKE1367 harboring deletion mutation in acrB, mdtABC protein and plasmid expressing nlpE gene; type: functional
Escherichia coli [17] = assay: Antibacterial activity against Escherichia coli NKE126 harboring deletion mutation in acrB and acrD protein; type: functional
Escherichia coli [18] = assay: Antibacterial activity against Escherichia coli NKE161 harboring deletion mutation in acrB protein, vector expressing tolC gene and plasmid expressing nlpE gene; type: functional
Escherichia coli [19] = assay: Antibacterial activity against Escherichia coli NKE155 harboring deletion mutation in acrB protein and plasmid expressing nlpE gene; type: functional
Escherichia coli [20] = assay: Antibacterial activity against Escherichia coli NKE159 harboring deletion mutation in acrB, cpxAR protein and plasmid expressing nlpE gene; type: functional

Compound | MIC (Escherichia coli [1]) [µg/mL] | MIC (Escherichia coli [2]) [µg/mL] | MIC (Escherichia coli [3]) [µg/mL] | MIC (Escherichia coli [4]) [µg/mL] | MIC (Escherichia coli [5]) [µg/mL] | MIC (Escherichia coli [6]) [µg/mL] | Activity (Escherichia coli [7]) | Activity (Escherichia coli [8]) | MIC (Escherichia coli [9]) [µg/mL] | MIC (Escherichia coli [10]) [µg/mL] | MIC (Escherichia coli [11]) [µg/mL] | MIC (Escherichia coli [12]) [µg/mL] | MIC (Escherichia coli [13]) [µg/mL] | MIC (Escherichia coli [14]) [µg/mL] | MIC (Escherichia coli [15]) [µg/mL] | MIC (Escherichia coli [16]) [µg/mL] | MIC (Escherichia coli [17]) [µg/mL] | MIC (Escherichia coli [18]) [µg/mL] | MIC (Escherichia coli [19]) [µg/mL] | MIC (Escherichia coli [20]) [µg/mL]
C[C@H]1[C@H](NC(=O)/C(=N\OC(C)(C)C(=O)O)c2csc(N)n2)C(=O)N1S(=O)(=O)O [AZTREONAM] | 0.063 (≈ 0.145 µM) | 0.063 (≈ 0.145 µM) | 0.063 (≈ 0.145 µM) | 0.063 (≈ 0.145 µM) | 0.063 (≈ 0.145 µM) | 0.063 (≈ 0.145 µM) | Active | inactive | 0.063 (≈ 0.145 µM) | 0.063 (≈ 0.145 µM) | 0.063 (≈ 0.145 µM) | 0.063 (≈ 0.145 µM) | 0.063 (≈ 0.145 µM) | 0.063 (≈ 0.145 µM) | 0.063 (≈ 0.145 µM) | 0.25 (≈ 0.574 µM) | 0.063 (≈ 0.145 µM) | 0.063 (≈ 0.145 µM) | 0.25 (≈ 0.574 µM) | 0.063 (≈ 0.145 µM)
CC1(C)S[C@@H]2[C@H](NC(=O)C(C(=O)O)c3ccccc3)C(=O)N2[C@H]1C(=O)O (some centres undefined) [CARBENICILLIN] | 1 (≈ 2.64 µM) | 1 (≈ 2.64 µM) | 2 (≈ 5.29 µM) | 1 (≈ 2.64 µM) | 1 (≈ 2.64 µM) | 1 (≈ 2.64 µM) | – | – | 1 (≈ 2.64 µM) | 1 (≈ 2.64 µM) | 1 (≈ 2.64 µM) | 1 (≈ 2.64 µM) | 1 (≈ 2.64 µM) | 1 (≈ 2.64 µM) | 1 (≈ 2.64 µM) | 4 (≈ 10.6 µM) | 1 (≈ 2.64 µM) | 1 (≈ 2.64 µM) | 8 (≈ 21.1 µM) | 1 (≈ 2.64 µM)
NC(=O)OC[C@@H]1[C@H](NC(=O)/C(=N\OCC(=O)O)c2csc(N)n2)C(=O)N1S(=O)(=O)O [CARUMONAM] | 0.031 (≈ 0.0665 µM) | 0.031 (≈ 0.0665 µM) | 0.063 (≈ 0.135 µM) | 0.031 (≈ 0.0665 µM) | 0.031 (≈ 0.0665 µM) | 0.031 (≈ 0.0665 µM) | – | – | 0.031 (≈ 0.0665 µM) | 0.031 (≈ 0.0665 µM) | 0.031 (≈ 0.0665 µM) | 0.031 (≈ 0.0665 µM) | 0.031 (≈ 0.0665 µM) | 0.031 (≈ 0.0665 µM) | 0.031 (≈ 0.0665 µM) | 0.13 (≈ 0.279 µM) | 0.031 (≈ 0.0665 µM) | 0.031 (≈ 0.0665 µM) | 0.25 (≈ 0.536 µM) | 0.031 (≈ 0.0665 µM)
Cn1nnnc1SCC1=C(C(=O)O)N2C(=O)[C@@H](NC(=O)[C@H](O)c3ccccc3)[C@H]2SC1 [CEFAMANDOLE] | 0.063 (≈ 0.136 µM) | 0.063 (≈ 0.136 µM) | 0.13 (≈ 0.281 µM) | 0.063 (≈ 0.136 µM) | 0.063 (≈ 0.136 µM) | 0.063 (≈ 0.136 µM) | Active | inactive | 0.063 (≈ 0.136 µM) | 0.063 (≈ 0.136 µM) | 0.063 (≈ 0.136 µM) | 0.063 (≈ 0.136 µM) | 0.063 (≈ 0.136 µM) | 0.063 (≈ 0.136 µM) | 0.063 (≈ 0.136 µM) | 0.13 (≈ 0.281 µM) | 0.063 (≈ 0.136 µM) | 0.063 (≈ 0.136 µM) | 0.25 (≈ 0.541 µM) | 0.063 (≈ 0.136 µM)
Cc1onc(-c2ccccc2Cl)c1C(=O)N[C@@H]1C(=O)N2[C@@H]1SC(C)(C)[C@@H]2C(=O)O [CLOXACILLIN] | 0.25 (≈ 0.574 µM) | 1 (≈ 2.29 µM) | 2 (≈ 4.59 µM) | 1 (≈ 2.29 µM) | 0.5 (≈ 1.15 µM) | 1 (≈ 2.29 µM) | Active | inactive | 0.5 (≈ 1.15 µM) | 0.25 (≈ 0.574 µM) | 1 (≈ 2.29 µM) | 0.5 (≈ 1.15 µM) | 1 (≈ 2.29 µM) | 1 (≈ 2.29 µM) | 1 (≈ 2.29 µM) | 4 (≈ 9.18 µM) | 1 (≈ 2.29 µM) | 0.25 (≈ 0.574 µM) | 16 (≈ 36.7 µM) | 1 (≈ 2.29 µM)
C[C@H](CCC(=O)O)[C@H]1CC[C@H]2[C@@H]3CC[C@@H]4C[C@H](O)CC[C@]4(C)[C@H]3C[C@H](O)[C@]12C [DEOXYCHOLIC ACID] | 156 (≈ 397 µM) | 2500 (≈ 6370 µM) | 10000 (≈ 25500 µM) | 5000 (≈ 12700 µM) | 2500 (≈ 6370 µM) | 5000 (≈ 12700 µM) | Active | inactive | 2500 (≈ 6370 µM) | 156 (≈ 397 µM) | 2500 (≈ 6370 µM) | 2500 (≈ 6370 µM) | 5000 (≈ 12700 µM) | 5000 (≈ 12700 µM) | 5000 (≈ 12700 µM) | 10000 (≈ 25500 µM) | 5000 (≈ 12700 µM) | 156 (≈ 397 µM) | 40000 (≈ 102000 µM) | 2500 (≈ 6370 µM)
NC[C@H]1O[C@H](O[C@H]2[C@H](O)[C@@H](O[C@H]3O[C@H](CO)[C@@H](O)[C@H](N)[C@H]3O)[C@H](N)C[C@@H]2N)[C@H](O)[C@@H](O)[C@@H]1O [KANAMYCIN] | 1 (≈ 2.06 µM) | 1 (≈ 2.06 µM) | 4 (≈ 8.26 µM) | 2 (≈ 4.13 µM) | 2 (≈ 4.13 µM) | 2 (≈ 4.13 µM) | Active | inactive | 2 (≈ 4.13 µM) | 1 (≈ 2.06 µM) | 1 (≈ 2.06 µM) | 4 (≈ 8.26 µM) | 2 (≈ 4.13 µM) | 2 (≈ 4.13 µM) | 2 (≈ 4.13 µM) | 8 (≈ 16.5 µM) | 2 (≈ 4.13 µM) | 2 (≈ 4.13 µM) | 8 (≈ 16.5 µM) | 1 (≈ 2.06 µM)
CCOc1ccc2ccccc2c1C(=O)N[C@@H]1C(=O)N2[C@@H]1SC(C)(C)[C@@H]2C(=O)O [NAFCILLIN] | 1 (≈ 2.41 µM) | 1 (≈ 2.41 µM) | 4 (≈ 9.65 µM) | 1 (≈ 2.41 µM) | 1 (≈ 2.41 µM) | 2 (≈ 4.83 µM) | Active | inactive | 1 (≈ 2.41 µM) | 1 (≈ 2.41 µM) | 1 (≈ 2.41 µM) | 1 (≈ 2.41 µM) | 1 (≈ 2.41 µM) | 1 (≈ 2.41 µM) | 2 (≈ 4.83 µM) | 4 (≈ 9.65 µM) | 1 (≈ 2.41 µM) | 1 (≈ 2.41 µM) | 16 (≈ 38.6 µM) | 1 (≈ 2.41 µM)
CO[C@@H]1[C@@H](OC(N)=O)[C@@H](O)[C@H](Oc2ccc3c(O)c(NC(=O)c4ccc(O)c(CC=C(C)C)c4)c(=O)oc3c2C)OC1(C)C [NOVOBIOCIN] | 2 (≈ 3.26 µM) | 4 (≈ 6.53 µM) | 8 (≈ 13.1 µM) | 4 (≈ 6.53 µM) | 2 (≈ 3.26 µM) | 4 (≈ 6.53 µM) | Active | inactive | 2 (≈ 3.26 µM) | 2 (≈ 3.26 µM) | 4 (≈ 6.53 µM) | 2 (≈ 3.26 µM) | 4 (≈ 6.53 µM) | 4 (≈ 6.53 µM) | 4 (≈ 6.53 µM) | 8 (≈ 13.1 µM) | 4 (≈ 6.53 µM) | 2 (≈ 3.26 µM) | 16 (≈ 26.1 µM) | 4 (≈ 6.53 µM)
Cc1onc(-c2ccccc2)c1C(=O)N[C@@H]1C(=O)N2[C@@H]1SC(C)(C)[C@@H]2C(=O)O [OXACILLIN] | 0.5 (≈ 1.25 µM) | 0.5 (≈ 1.25 µM) | 2 (≈ 4.98 µM) | 1 (≈ 2.49 µM) | 0.5 (≈ 1.25 µM) | 1 (≈ 2.49 µM) | Active | inactive | 0.5 (≈ 1.25 µM) | 0.5 (≈ 1.25 µM) | 0.5 (≈ 1.25 µM) | 0.5 (≈ 1.25 µM) | 0.5 (≈ 1.25 µM) | 1 (≈ 2.49 µM) | 1 (≈ 2.49 µM) | 4 (≈ 9.96 µM) | 0.5 (≈ 1.25 µM) | 0.5 (≈ 1.25 µM) | 8 (≈ 19.9 µM) | 0.5 (≈ 1.25 µM)
CC1(C)S[C@@H]2[C@H](NC(=O)C(c3ccccc3)S(=O)(=O)O)C(=O)N2[C@H]1C(=O)O (some centres undefined) [SULBENICILLIN] | 1 (≈ 2.41 µM) | 1 (≈ 2.41 µM) | 2 (≈ 4.83 µM) | 2 (≈ 4.83 µM) | 1 (≈ 2.41 µM) | 2 (≈ 4.83 µM) | – | – | 1 (≈ 2.41 µM) | 1 (≈ 2.41 µM) | 1 (≈ 2.41 µM) | 1 (≈ 2.41 µM) | 1 (≈ 2.41 µM) | 2 (≈ 4.83 µM) | 2 (≈ 4.83 µM) | 8 (≈ 19.3 µM) | 1 (≈ 2.41 µM) | 1 (≈ 2.41 µM) | 16 (≈ 38.6 µM) | 1 (≈ 2.41 µM)
